For 16 molecules, GI50 results are on record in ChEMBL document CHEMBL3576825, “Antineoplastic agents. 600. From the South Pacific Ocean to the silstatins” (J Nat Prod, 2015).

Series [1] can be described thus: Cytotoxicity against human BxPC3 cells after 48 hrs by sulforhodamine B assay. The series is classed as functional. To be noted: BXPC-3, 48 h. The method, boiled down: (§1)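 NCI standard SRB protocol. Cells were seeded in 5% FBS/RPMI-1640 and incubated 24 h, then given serial dilutions of compound for 48 h. Plates were fixed with trichloroacetic acid, stained with sulforhodamine B and read by microplate reader. GI50, the concentration giving a 50% reduction in net protein increase, was calculated from optical density data.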

The next series relates to MCF7. The series is described as follows: Cytotoxicity against human MCF7 cells after 48 hrs by sulforhodamine B assay. The series is classed as functional. The settings on record: MCF7, 48 h. In a few lines: as §1
(Sulforhodamine B stains cellular protein and so reports cell mass.)

The next series has as its system SF-268. The series is described as follows: Cytotoxicity against human SF268 cells after 48 hrs by sulforhodamine B assay. In kind it is functional. To be noted: SF-268, 48 h. The method, boiled down:
as §1

For another series, the system named is NCI-H460. The series can be described thus: Cytotoxicity against human NCI-H460 cells after 48 hrs by sulforhodamine B assay. The series is classed as functional. To be noted: NCI-H460, 48 h. The method, boiled down: as §1
Series [2] can be described thus: Cytotoxicity against human KM20L2 cells after 48 hrs by sulforhodamine B assay. In kind it is functional. The settings on record: KM-20L2, 48 h. In a few lines:
as §1

A further series has as its system DU-145. The series is described as follows: Cytotoxicity against human DU145 cells after 48 hrs by sulforhodamine B assay. The series is classed as functional. The settings on record: DU-145, 48 h. In a few lines:
as §1

A short description of series [3]: Cytotoxicity against human MCF10A cells after 48 hrs by sulforhodamine B assay. In kind it is cell-based, MCF-10A.
Series [4] in a line: Cytotoxicity against human CRL2221 cells after 48 hrs by sulforhodamine B assay. The series is classed as cell-based.

As usually defined, the GI50 is the concentration that inhibits growth by half. Higher therefore signals less potent growth inhibition. `CC(C)C[C@H]1OC(=O)[C@H](C(C)C)NC(=O)[C@H](C)OC(=O)[C@@H](C(C)C)NC(=O)[C@@H](CC2CCCCC2)OC(=O)[C@H]([C@@H](C)O)NC(=O)[C@H](C)OC(=O)[C@@H](C(C)C)NC(=O)[C@@H](CC(C)C)OC(=O)[C@H](C(C)C)NC(=O)[C@H](C)OC(=O)[C@@H](C(C)C)NC1=O`: the GI50 in series [1] was found to be 3.2 nM; with MCF7, 1.5 nM; in the series on SF-268, 2.6 nM; in the series with NCI-H460, 3.3 nM; in series [2], 1.7 nM; with DU-145 it was 2.5 nM. Also, the GI50 at 48 h in series [3] and in series [4] was 3.35 nM throughout.

As for `CC[C@H](C)[C@H]1OC(=O)[C@H](C(C)C)NC(=O)[C@H](C)OC(=O)[C@@H](C(C)C)NC(=O)[C@@H]([C@@H](C)CC)OC(=O)[C@H](C(C)C)NC(=O)[C@H](C)OC(=O)[C@@H](C(C)C)NC(=O)[C@@H](CC(C)C)OC(=O)[C@H](C(C)C)NC(=O)[C@H](C)OC(=O)[C@@H](C(C)C)NC1=O`, the GI50 in series [1] turned out to be 0.29 nM; with MCF7 it was 0.27 nM; in the series on SF-268 it was 1.6 nM; in the series on NCI-H460 it was 0.39 nM; in series [2] it was 0.23 nM; in the series with DU-145, 0.75 nM.

As for `CC(C)C[C@H]1OC(=O)[C@H](C(C)C)NC(=O)[C@H](C)OC(=O)[C@@H](C(C)C)NC(=O)[C@@H](CC(C)C)OC(=O)[C@H]([C@@H](C)O)NC(=O)[C@H](C)OC(=O)[C@@H](C(C)C)NC(=O)[C@@H](CC(C)C)OC(=O)[C@H](C(C)C)NC(=O)[C@H](C)OC(=O)[C@@H](C(C)C)NC1=O`, the GI50 amounted to 3.5 nM in series [1]; 1.9 nM with MCF7; 2.7 nM in the series with SF-268; 2.8 nM in the series on NCI-H460; 2.9 nM in series [2]; 5.2 nM with DU-145.

In the case of `CC[C@H](C)[C@H]1OC(=O)[C@H](C(C)C)NC(=O)[C@H](C)OC(=O)[C@@H](C(C)C)NC(=O)[C@@H]([C@@H](C)CC)OC(=O)[C@H](C(C)C)NC(=O)[C@H](C)OC(=O)[C@@H](C(C)C)NC(=O)[C@@H]([C@@H](C)CC)OC(=O)[C@H](C(C)C)NC(=O)[C@H](C)OC(=O)[C@@H](C(C)C)NC1=O` [BACILLISTATIN 1], the GI50 in series [1] came out at 0.82 nM; with MCF7, 0.53 nM; with SF-268 it was 0.39 nM; with NCI-H460 it was 1.2 nM; in series [2], 0.75 nM; in the series with DU-145 it was 1.3 nM.

On to `CC(C)C[C@H]1OC(=O)[C@H](C(C)C)NC(=O)[C@H](C)OC(=O)[C@@H](C(C)C)NC(=O)[C@@H](CC(C)C)OC(=O)[C@H](C(C)C)NC(=O)[C@H](C)OC(=O)[C@@H](C(C)C)NC(=O)[C@@H](CC(C)C)OC(=O)[C@H](C(C)C)NC(=O)[C@H](C)OC(=O)[C@@H](C(C)C)NC1=O`, for which the GI50 is 0.69 nM in series [1]; 0.095 nM in the series with MCF7; 0.18 nM with SF-268; 0.61 nM in the series with NCI-H460; 0.14 nM in series [2]; 0.36 nM with DU-145.

Take `CC(C)[C@@H]1NC(=O)[C@H](C)OC(=O)[C@@H](C(C)C)NC(=O)[C@@H](CC2CCCCC2)OC(=O)[C@H](C(C)C)NC(=O)[C@H](C)OC(=O)[C@@H](C(C)C)NC(=O)[C@@H](CC2CCCCC2)OC(=O)[C@H](C(C)C)NC(=O)[C@H](C)OC(=O)[C@@H](C(C)C)NC(=O)[C@@H](CC2CCCCC2)OC1=O`: the GI50 in series [1] is 392 nM; in the series on MCF7, 141 nM; in the series with SF-268 it was 63.6 nM; in the series with NCI-H460 it was 314 nM; in series [2] it was 141 nM; with DU-145 it was 173 nM.

On to `CC(C)C[C@H]1OC(=O)[C@H](Cc2ccc(O)cc2)NC(=O)[C@H](C)OC(=O)[C@@H](C(C)C)NC(=O)[C@@H](CC(C)C)OC(=O)[C@H](C(C)C)NC(=O)[C@H](C)OC(=O)[C@@H](C(C)C)NC(=O)[C@@H](CC(C)C)OC(=O)[C@H](C(C)C)NC(=O)[C@H](C)OC(=O)[C@@H](C(C)C)NC1=O`, for which the concentration for 50% growth inhibition (GI50) in series [1] came to 4.1 nM; in the series with MCF7, 1.3 nM; with SF-268, 3.3 nM; in the series on NCI-H460 it was 3 nM; in series [2], 0.9 nM; in the series with DU-145, 4.2 nM.

As to `CC(C)C[C@H]1OC(=O)[C@H](Cc2ccc(OC(C)(C)C)cc2)NC(=O)[C@H](C)OC(=O)[C@@H](C(C)C)NC(=O)[C@@H](CC(C)C)OC(=O)[C@H](C(C)C)NC(=O)[C@H](C)OC(=O)[C@@H](C(C)C)NC(=O)[C@@H](CC(C)C)OC(=O)[C@H](C(C)C)NC(=O)[C@H](C)OC(=O)[C@@H](C(C)C)NC1=O`, the GI50 worked out at 24 nM in series [1]; 3.3 nM in the series with MCF7; 2 nM with SF-268; 23 nM in the series with NCI-H460; 3.8 nM in series [2]; 8.6 nM in the series with DU-145.

For the molecule `CC(C)C[C@H]1OC(=O)[C@H](C(C)C)NC(=O)[C@H](C)OC(=O)[C@@H](C(C)C)NC(=O)[C@@H](CC(C)C)OC(=O)[C@H](C(C)C)NC(=O)[C@H](C)OC(=O)[C@@H](C(C)C)NC(=O)[C@@H](CC2CCCCC2)OC(=O)[C@H](Cc2ccc(O)cc2)NC(=O)[C@H](C)OC(=O)[C@@H](C(C)C)NC1=O`, the GI50 in series [1] amounted to 4.8 nM; with MCF7 it was 0.88 nM; in the series on SF-268 it was 2.4 nM; in the series on NCI-H460, 3.2 nM; in series [2], 1.7 nM; in the series on DU-145, 4.3 nM.

As to `CC(C)C[C@H]1OC(=O)[C@H](C(C)C)NC(=O)[C@H](C)OC(=O)[C@@H](C(C)C)NC(=O)[C@@H](CC2CCCCC2)OC(=O)[C@H]([C@@H](C)OC(C)(C)C)NC(=O)[C@H](C)OC(=O)[C@@H](C(C)C)NC(=O)[C@@H](CC(C)C)OC(=O)[C@H](C(C)C)NC(=O)[C@H](C)OC(=O)[C@@H](C(C)C)NC1=O`, the GI50 in series [1] came out at 18 nM; with MCF7, 0.79 nM; in the series on SF-268, 3.2 nM; with NCI-H460, 7.2 nM; in series [2], 1.9 nM; in the series on DU-145 it was 5.6 nM.

For `CC(C)[C@@H]1NC(=O)[C@H](C)OC(=O)[C@@H](C(C)C)NC(=O)[C@@H](CC2CCCCC2)OC(=O)[C@H]([C@@H](C)OC(C)(C)C)NC(=O)[C@H](C)OC(=O)[C@@H](C(C)C)NC(=O)[C@@H](CC2CCCCC2)OC(=O)[C@H](C(C)C)NC(=O)[C@H](C)OC(=O)[C@@H](C(C)C)NC(=O)[C@@H](CC2CCCCC2)OC1=O`, the GI50 came out at 135 nM in series [1]; 56.3 nM in the series on MCF7; 56.3 nM in the series on SF-268; 240 nM with NCI-H460; 60 nM in series [2]; 90 nM in the series on DU-145.

As for `CC(C)C[C@H]1OC(=O)[C@H](C(C)C)NC(=O)[C@H](C)OC(=O)[C@@H](C(C)C)NC(=O)[C@@H](CC2CCCCC2)OC(=O)[C@H]([C@@H](C)OC(=O)CCCN(C)C(=O)OCc2ccc(O[C@@H]3O[C@H](C(=O)O)[C@@H](O)[C@H](O)[C@H]3O)c([N+](=O)[O-])c2)NC(=O)[C@H](C)OC(=O)[C@@H](C(C)C)NC(=O)[C@@H](CC(C)C)OC(=O)[C@H](C(C)C)NC(=O)[C@H](C)OC(=O)[C@@H](C(C)C)NC1=O`, the concentration for 50% growth inhibition (GI50) in series [1] was found to be 120 nM; in the series on MCF7, 18.6 nM; in the series with SF-268, 30 nM; in the series with NCI-H460 it was 42 nM; in series [2] it was 24 nM; with DU-145, 78.1 nM. Also, the concentration for 50% growth inhibition (GI50) at 48 h is 150 nM in series [3] and 30 nM in series [4].

`CC(C)[C@@H]1NC(=O)[C@H](C)OC(=O)[C@@H](C(C)C)NC(=O)[C@@H](CC2CCCCC2)OC(=O)[C@H]([C@@H](C)O)NC(=O)[C@H](C)OC(=O)[C@@H](C(C)C)NC(=O)[C@@H](CC2CCCCC2)OC(=O)[C@H](C(C)C)NC(=O)[C@H](C)OC(=O)[C@@H](C(C)C)NC(=O)[C@@H](CC2CCCCC2)OC1=O`: the GI50 in series [1] came to 24 nM; in the series on MCF7, 2.4 nM; in the series with SF-268, 3.4 nM; in the series with NCI-H460 it was 16 nM; in series [2], 3.4 nM; in the series with DU-145, 3.9 nM.

`CC(C)[C@@H]1NC(=O)[C@H](C)OC(=O)[C@@H](C(C)C)NC(=O)[C@@H](CC2CCCCC2)OC(=O)[C@H](C(C)C)NC(=O)[C@H](C)OC(=O)[C@@H](C(C)C)NC(=O)[C@@H](CC2CCCCC2)OC(=O)[C@H](Cc2ccc(O)cc2)NC(=O)[C@H](C)OC(=O)[C@@H](C(C)C)NC(=O)[C@@H](CC2CCCCC2)OC1=O`: the GI50 in series [1] is 396 nM; in the series with MCF7, 89.7 nM; in the series on SF-268, 37.4 nM; in the series with NCI-H460, 239 nM; in series [2], 67.3 nM; in the series with DU-145, 164 nM.

As to `CC(C)[C@@H]1NC(=O)[C@H](C)OC(=O)[C@@H](C(C)C)NC(=O)[C@@H](CC2CCCCC2)OC(=O)[C@H](C(C)C)NC(=O)[C@H](C)OC(=O)[C@@H](C(C)C)NC(=O)[C@@H](CC2CCCCC2)OC(=O)[C@H](Cc2ccc(OC(C)(C)C)cc2)NC(=O)[C@H](C)OC(=O)[C@@H](C(C)C)NC(=O)[C@@H](CC2CCCCC2)OC1=O`, the GI50 (in series [1]; in the series with MCF7; with SF-268; in the series on NCI-H460; in series [2]; in the series on DU-145) was above 717 nM throughout.

Turning to `CC(C)C[C@H]1OC(=O)[C@H](C(C)C)NC(=O)[C@H](C)OC(=O)[C@@H](C(C)C)NC(=O)[C@@H](CC(C)C)OC(=O)[C@H](C(C)C)NC(=O)[C@H](C)OC(=O)[C@@H](C(C)C)NC(=O)[C@@H](CC2CCCCC2)OC(=O)[C@H](Cc2ccc(OC(C)(C)C)cc2)NC(=O)[C@H](C)OC(=O)[C@@H](C(C)C)NC1=O`, the GI50 came to 68 nM in series [1]; 24 nM with MCF7; 46 nM in the series with SF-268; 91 nM with NCI-H460; 40 nM in series [2]; 30 nM with DU-145.
